Reference: ChEMBL document CHEMBL1667774, “Synthesis and evaluation of a class of new coumarin triazole derivatives as potential antimicrobial agents” (2011)
In brackets after ≈: the same amount, converted by molar mass.

What was measured:
Aspergillus fumigatus = test: Antifungal activity against Aspergillus fumigatus ATCC 96918 by twofold broth dilution method; type: functional
Procedure, shortened: (§1)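 Two-fold broth dilution in 96-well micro-test plates, following NCCLS recommendations. Enoxacin and Chloromycin served as positive controls for bacteria, and Fluconazole for fungi. The read-out is the MIC in µg/mL.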

Bacillus subtilis = test: Antimicrobial activity against Bacillus subtilis ATCC 6633 by twofold broth dilution method; type: functional; procedure, shortened: as §1
Staphylococcus aureus [1] = test: Antimicrobial activity against Staphylococcus aureus ATCC 25923 by twofold broth dilution method; type: functional; procedure, shortened: as §1
Staphylococcus aureus [2] = test: Antimicrobial activity against methicillin-resistant Staphylococcus aureus N 315 by twofold broth dilution method; type: functional
Procedure, shortened: (§2)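 Antibacterial MIC, determined by two-fold serial broth dilution following the NCCLS-recommended method. Clinical antimicrobial drugs were run alongside as positive controls.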

Micrococcus luteus = test: Antimicrobial activity against Micrococcus luteus ATCC 4698 by twofold broth dilution method; type: functional; procedure, shortened: as §1
Saccharomyces cerevisiae = test: Antifungal activity against Saccharomyces cerevisiae ATCC 9763 by twofold broth dilution method; type: functional; procedure, shortened: as §1
Candida albicans = test: Antifungal activity against Candida albicans ATCC 76615 by twofold broth dilution method; type: functional; procedure, shortened: as §1
Salmonella typhi = test: Antimicrobial activity against Salmonella typhi ATCC 9484 by twofold broth dilution method; type: functional, Salmonella enterica subsp. enterica serovar Typhi; settings: Salmonella enterica; procedure, shortened: as §2
Shigella dysenteriae = test: Antimicrobial activity against Shigella dysenteriae ATCC 49550 by twofold broth dilution method; type: functional; procedure, shortened: as §2
Proteus vulgaris = test: Antimicrobial activity against Proteus vulgaris ATCC 6896 by twofold broth dilution method; type: functional; procedure, shortened: as §1
Escherichia coli = test: Antimicrobial activity against Escherichia coli ATCC 25922 by twofold broth dilution method; type: functional; procedure, shortened: as §1

Row | SMILES | MIC (Aspergillus fumigatus) [µg/mL] | MIC (Bacillus subtilis) [µg/mL] | MIC (Staphylococcus aureus [1]) [µg/mL] | MIC (Staphylococcus aureus [2]) [µg/mL] | MIC (Micrococcus luteus) [µg/mL] | MIC (Saccharomyces cerevisiae) [µg/mL] | MIC (Candida albicans) [µg/mL] | MIC (Salmonella typhi) [µg/mL] | MIC (Shigella dysenteriae) [µg/mL] | MIC (Proteus vulgaris) [µg/mL] | MIC (Escherichia coli) [µg/mL]
1 | Cc1cc(=O)oc2cc(OCCCCCCBr)cc(OCCCCCCBr)c12 | 128 (≈ 247 µM) | 128 (≈ 247 µM) | 256 (≈ 494 µM) | 512 (≈ 988 µM) | 128 (≈ 247 µM) | 128 (≈ 247 µM) | 128 (≈ 247 µM) | 512 (≈ 988 µM) | 512 (≈ 988 µM) | 512 (≈ 988 µM) | 512 (≈ 988 µM)
2 | Cc1cc(=O)oc2cc(OCCCCBr)ccc12 | 512 (≈ 1650 µM) | 128 (≈ 411 µM) | 128 (≈ 411 µM) | 256 (≈ 823 µM) | 128 (≈ 411 µM) | 256 (≈ 823 µM) | 128 (≈ 411 µM) | 256 (≈ 823 µM) | 512 (≈ 1650 µM) | 256 (≈ 823 µM) | 256 (≈ 823 µM)
3 | Cc1cc(=O)oc2cc(OCCCCCBr)ccc12 | 256 (≈ 787 µM) | 128 (≈ 394 µM) | 128 (≈ 394 µM) | 256 (≈ 787 µM) | 256 (≈ 787 µM) | 512 (≈ 1570 µM) | 128 (≈ 394 µM) | 512 (≈ 1570 µM) | 256 (≈ 787 µM) | 512 (≈ 1570 µM) | 512 (≈ 1570 µM)
4 | Cc1cc(=O)oc2cc(OCCCCCCBr)ccc12 | 512 (≈ 1510 µM) | 128 (≈ 377 µM) | 64 (≈ 189 µM) | 256 (≈ 755 µM) | 64 (≈ 189 µM) | 256 (≈ 755 µM) | 256 (≈ 755 µM) | 256 (≈ 755 µM) | 512 (≈ 1510 µM) | 256 (≈ 755 µM) | 512 (≈ 1510 µM)
5 | Cc1cc(=O)oc2cc(OCc3ccc(CBr)cc3)ccc12 | 256 (≈ 713 µM) | 256 (≈ 713 µM) | 256 (≈ 713 µM) | 512 (≈ 1430 µM) | 256 (≈ 713 µM) | 256 (≈ 713 µM) | 256 (≈ 713 µM) | 512 (≈ 1430 µM) | 512 (≈ 1430 µM) | 512 (≈ 1430 µM) | 512 (≈ 1430 µM)
6 | Cc1cc(=O)oc2cc(OCCCCBr)cc(OCCCCBr)c12 | 256 (≈ 554 µM) | 128 (≈ 277 µM) | 256 (≈ 554 µM) | 512 (≈ 1110 µM) | 256 (≈ 554 µM) | 256 (≈ 554 µM) | 128 (≈ 277 µM) | 256 (≈ 554 µM) | 256 (≈ 554 µM) | 256 (≈ 554 µM) | 512 (≈ 1110 µM)
7 | Cc1cc(=O)oc2cc(OCCCCCBr)cc(OCCCCCBr)c12 | 128 (≈ 261 µM) | 128 (≈ 261 µM) | 128 (≈ 261 µM) | 256 (≈ 522 µM) | 128 (≈ 261 µM) | 256 (≈ 522 µM) | 128 (≈ 261 µM) | 256 (≈ 522 µM) | 256 (≈ 522 µM) | 256 (≈ 522 µM) | 512 (≈ 1040 µM)
8 | Cc1cc(=O)oc2cc(OCc3ccc(CBr)cc3)cc(OCc3ccc(CBr)cc3)c12 | 256 (≈ 459 µM) | 128 (≈ 229 µM) | 256 (≈ 459 µM) | 512 (≈ 917 µM) | 256 (≈ 459 µM) | 256 (≈ 459 µM) | 256 (≈ 459 µM) | 256 (≈ 459 µM) | 512 (≈ 917 µM) | 512 (≈ 917 µM) | 512 (≈ 917 µM)
9 | Cc1cc(=O)oc2cc(OCCCCn3cncn3)ccc12 | 16 (≈ 53.5 µM) | 2 (≈ 6.68 µM) | 2 (≈ 6.68 µM) | 8 (≈ 26.7 µM) | 4 (≈ 13.4 µM) | 4 (≈ 13.4 µM) | 2 (≈ 6.68 µM) | 16 (≈ 53.5 µM) | 16 (≈ 53.5 µM) | 16 (≈ 53.5 µM) | 8 (≈ 26.7 µM)
10 | Cc1cc(=O)oc2cc(OCCCCCn3cncn3)ccc12 | 16 (≈ 51.1 µM) | 4 (≈ 12.8 µM) | 4 (≈ 12.8 µM) | 16 (≈ 51.1 µM) | 8 (≈ 25.5 µM) | 16 (≈ 51.1 µM) | 8 (≈ 25.5 µM) | 16 (≈ 51.1 µM) | 32 (≈ 102 µM) | 32 (≈ 102 µM) | 32 (≈ 102 µM)
11 | Cc1cc(=O)oc2cc(OCCCCCCn3cncn3)ccc12 | 32 (≈ 97.7 µM) | 8 (≈ 24.4 µM) | 8 (≈ 24.4 µM) | 16 (≈ 48.9 µM) | 8 (≈ 24.4 µM) | 32 (≈ 97.7 µM) | 16 (≈ 48.9 µM) | 32 (≈ 97.7 µM) | 32 (≈ 97.7 µM) | 32 (≈ 97.7 µM) | 32 (≈ 97.7 µM)
12 | Cc1cc(=O)oc2cc(OCc3ccc(Cn4cncn4)cc3)ccc12 | 64 (≈ 184 µM) | 32 (≈ 92.1 µM) | 32 (≈ 92.1 µM) | 64 (≈ 184 µM) | 32 (≈ 92.1 µM) | 64 (≈ 184 µM) | 32 (≈ 92.1 µM) | 64 (≈ 184 µM) | 64 (≈ 184 µM) | 64 (≈ 184 µM) | 64 (≈ 184 µM)
13 | Cc1cc(=O)oc2cc(OCCCCn3cncn3)cc(OCCCCn3cncn3)c12 | 4 (≈ 9.12 µM) | 2 (≈ 4.56 µM) | 1 (≈ 2.28 µM) | 2 (≈ 4.56 µM) | 1 (≈ 2.28 µM) | 2 (≈ 4.56 µM) | 1 (≈ 2.28 µM) | 1 (≈ 2.28 µM) | 1 (≈ 2.28 µM) | 2 (≈ 4.56 µM) | 1 (≈ 2.28 µM)
14 | Cc1cc(=O)oc2cc(OCCCCCn3cncn3)cc(OCCCCCn3cncn3)c12 | 32 (≈ 68.6 µM) | 4 (≈ 8.57 µM) | 2 (≈ 4.29 µM) | 8 (≈ 17.1 µM) | 4 (≈ 8.57 µM) | 4 (≈ 8.57 µM) | 2 (≈ 4.29 µM) | 4 (≈ 8.57 µM) | 4 (≈ 8.57 µM) | 4 (≈ 8.57 µM) | 8 (≈ 17.1 µM)
